Data on two compounds can be found in ChEMBL document CHEMBL5226322, “Harnessing the Role of HDAC6 in Idiopathic Pulmonary Fibrosis: Design, Synthesis, Structural Analysis, and Biological Evaluation of Potent Inhibitors” (J Med Chem, 2021).

The nature of data set [1]: Inhibition of spheroid count in IPF patient derived human Airway basal cell incubated for 14 days by Bright-field microscopy analysis. It counts as functional, cell-based. Summed up:
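Airway basal cells from bronchial brushings of IPF patients, 10⁴ cells in Matrigel on transwell inserts with 1:1 BEGM/DMEM. Treated 14 days (1–50 nM per methods; 0.1–50 nM per legend), medium changed every 7 days.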

For data set [2], the target named is T1, Protein deacetylase HDAC6 (Homo sapiens) (UniProt Q9UBN7).
T1 sequence (whole entry): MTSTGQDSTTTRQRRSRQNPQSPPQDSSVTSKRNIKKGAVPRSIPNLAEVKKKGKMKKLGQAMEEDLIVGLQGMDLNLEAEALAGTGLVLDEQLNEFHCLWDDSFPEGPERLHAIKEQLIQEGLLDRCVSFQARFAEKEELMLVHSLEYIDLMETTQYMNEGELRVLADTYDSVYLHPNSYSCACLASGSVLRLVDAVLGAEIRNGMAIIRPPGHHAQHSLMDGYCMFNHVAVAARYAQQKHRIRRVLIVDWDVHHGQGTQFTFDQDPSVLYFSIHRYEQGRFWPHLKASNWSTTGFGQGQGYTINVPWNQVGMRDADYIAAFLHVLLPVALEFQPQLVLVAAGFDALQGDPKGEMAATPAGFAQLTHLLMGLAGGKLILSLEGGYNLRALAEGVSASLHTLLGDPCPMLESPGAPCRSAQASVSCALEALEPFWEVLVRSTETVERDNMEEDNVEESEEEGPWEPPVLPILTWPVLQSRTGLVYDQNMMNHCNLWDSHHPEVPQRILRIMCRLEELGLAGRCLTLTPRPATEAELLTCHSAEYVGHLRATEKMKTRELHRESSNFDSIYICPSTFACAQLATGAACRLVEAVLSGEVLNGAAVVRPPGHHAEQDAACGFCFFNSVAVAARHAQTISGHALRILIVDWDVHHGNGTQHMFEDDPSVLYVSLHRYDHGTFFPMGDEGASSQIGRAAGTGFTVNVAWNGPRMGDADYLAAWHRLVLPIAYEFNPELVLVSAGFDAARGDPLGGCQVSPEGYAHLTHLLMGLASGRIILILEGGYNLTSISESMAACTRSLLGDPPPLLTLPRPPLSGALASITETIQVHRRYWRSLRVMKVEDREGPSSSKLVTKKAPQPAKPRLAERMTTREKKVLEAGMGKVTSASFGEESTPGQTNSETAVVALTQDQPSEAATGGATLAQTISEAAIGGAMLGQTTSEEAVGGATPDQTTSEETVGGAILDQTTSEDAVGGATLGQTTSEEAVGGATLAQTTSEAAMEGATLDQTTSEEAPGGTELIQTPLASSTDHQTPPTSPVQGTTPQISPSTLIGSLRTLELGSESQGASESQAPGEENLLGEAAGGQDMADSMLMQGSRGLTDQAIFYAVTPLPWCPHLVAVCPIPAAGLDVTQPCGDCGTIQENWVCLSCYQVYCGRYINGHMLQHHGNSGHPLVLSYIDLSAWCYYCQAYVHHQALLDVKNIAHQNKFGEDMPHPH
Nature of the data set: Inhibition of HDAC6 in human NB-4 cells assessed as increase in acetylation of alpha-tubulin at 5 uM incubated for 30 hrs by western blot analysis. It counts as cell-based. In a few lines:
(§1)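 Whole lysates (35 μg) and acid-extracted histones (2 μg) run on SDS-PAGE and blotted for acetylated tubulin or acetyl-histone H3; GAPDH or H4 as loading controls.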

Data set [3] in a line: Chemical stability of the compound at pH 3 incubated for 24 hrs by HPLC-UV analysis. It counts as physicochemical. Particulars: buffer, read-out: Stability. In a few lines: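 Compound from 10 mM DMSO stock diluted to 250 μM (2.5% DMSO) in 50 mM acetic acid, pH 3.0. Held 24 h at 25 °C with orbital shaking. Analysed by RP-18 HPLC with UV at 254 nm. Percent remaining = peak area at 24 h / peak area at T0 × 100. Run in triplicate and averaged.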

Another data set concerns the target Histone deacetylase 1 (Homo sapiens, UniProt Q13547). Nature of the data set: Inhibition of HDAC1 in human NB-4 cells assessed as increase in acetylation of histone H3 at 5 uM incubated for 30 hrs by western blot analysis. The class given is cell-based. Summed up:
as §1

Data set [4] addresses T1, Protein deacetylase HDAC6 (Homo sapiens). Nature of the data set: Inhibition of HDAC6 in human U87 cells assessed as increase in acetylation of alpha-tubulin at 5 uM incubated for 30 hrs by western blot analysis. The class given is cell-based. In a few lines: as §1
A short description of data set [5]: Solubility of the compound at pH 3 PBS buffer incubated for 24 hrs by HPLC-UV analysis. The class given is physicochemical. Particulars: pH 3, 24 h. Summed up:
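Compound from 10 mM DMSO stock diluted to 250 μM (2.5% DMSO), either in 50 mM acetic acid (pH 3.0) or in 50 mM aqueous PBS (pH 7.4). Shaken 24 h at 25 °C, PTFE-filtered and diluted 1:2. Quantified by RP-18 HPLC-UV at 254 nm against a 250 μM standard in MeCN/water. Run in triplicate and averaged.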

A short description of data set [6]: Metabolic stability in human liver microsome assessed as intrinsic clearance at 5 uM in presence of NADPH incubated up to 60 mins by HPLC analysis. Conditions: microsomes, 1 h. It counts as ADME. Summed up: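 Compound at 5 μM, added in MeCN, incubated at 37 °C in 100 mM phosphate buffer pH 7.4 with 0.5 mg/mL human liver microsomal protein. Reaction started with an NADPH-generating system (2 mM NADPH, glucose-6-phosphate, G6P dehydrogenase, MgCl2). Stopped with MeCN at time points over 0–60 min. Remaining compound measured by RP-18 HPLC-UV at 254 nm, in triplicate. First-order depletion constant k; CLint = k × incubation volume / microsomal protein.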

A short description of data set [7]: Cytotoxicity in mouse NIH3T3 cells assessed as reduction in cell viability by measuring toxic concentration incubated for 24 hrs by neutral red uptake method based UV/visible spectrophotometer analysis. It counts as toxicity. Conditions: read-out: TC50. In a few lines:
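NIH3T3 mouse fibroblasts grown in DMEM with 10% FCS, L-glutamine/penicillin/streptomycin and non-essential amino acids, 37 °C, 5% CO2. DMSO stocks diluted in complete medium, applied to monolayers for 24 h at several concentrations. Viability by Neutral Red uptake: 3 h dye loading, desorb in acetic acid/ethanol, absorbance at 540 nm. Student's t-test, p < 0.05.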

Another data set has as its system NIH3T3. The data set is described as follows: Cytotoxicity in mouse NIH3T3 cells assessed as reduction in cell viability at 25 uM incubated for 24 hrs by neutral red uptake method based UV/visible spectrophotometer analysis. It counts as toxicity. Conditions: nih3t3, 24 h. In a few lines: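 NIH3T3 mouse fibroblasts grown in DMEM with 10% FCS, L-glutamine/pen-strep and non-essential amino acids (37 °C, 5% CO2). Exposed 24 h to compound diluted from a DMSO stock into medium. Viability measured by Neutral Red uptake: 3 h in NR medium, then acetic acid/ethanol desorb, absorbance at 540 nm. Student's t-test, p<0.05.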

A short description of data set [8]: Toxicity in zebra fish embryo at 50 uM […]. Set-up: species or system Danio rerio. Conditions: zebrafish. In a few lines:
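Wildtype Tübingen zebrafish larvae reared at 28.5 °C (14 h light/10 h dark) in embryo medium with methylene blue. From 3 days old, exposed for 2 days to 1, 10, 25, 50 or 100 µM in embryo medium, or 0.1% DMSO vehicle. 4 larvae per well in 400 µL, 8 larvae per group. Larvae scored for swim bladder inflation and cardiac edema.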

Values after ≈ are worked out from the molar mass of the structure shown. Active and inactive are the calls of the source. No cut-off for these calls is given here.

Sequence of Histone deacetylase 1 (Q13547 whole entry): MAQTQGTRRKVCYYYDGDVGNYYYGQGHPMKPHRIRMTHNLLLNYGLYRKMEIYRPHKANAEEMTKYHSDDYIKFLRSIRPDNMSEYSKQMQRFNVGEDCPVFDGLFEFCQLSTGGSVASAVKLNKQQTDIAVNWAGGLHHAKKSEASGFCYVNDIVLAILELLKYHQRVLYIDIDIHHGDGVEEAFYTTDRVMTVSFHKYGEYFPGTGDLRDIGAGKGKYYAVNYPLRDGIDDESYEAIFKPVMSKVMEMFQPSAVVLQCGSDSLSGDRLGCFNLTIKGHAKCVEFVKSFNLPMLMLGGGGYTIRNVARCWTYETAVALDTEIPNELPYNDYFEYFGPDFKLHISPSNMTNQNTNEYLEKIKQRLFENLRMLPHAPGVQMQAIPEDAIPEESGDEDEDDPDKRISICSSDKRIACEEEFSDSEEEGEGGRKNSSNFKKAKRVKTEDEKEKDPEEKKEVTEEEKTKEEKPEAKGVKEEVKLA

As to `CN1CCC2(CC1)c1ccccc1N(Cc1ccc(C(=O)NO)cc1)C2c1ccccc1F` (racemic), the IC50 in data set [1] was 6.38 nM. In addition, the inhibition result (in [2]; at Histone deacetylase 1; in data set [4]) was “Active” throughout. For the same compound, the remaining at 24 h in data set [3] turned out to be 98%. Besides, the solubility in [5] was found to be 456 µM (≈ 203 µg/mL). In data set [6], the CLH was determined as 27.43 µL/min/mg.
As to `CC1(C)c2ccccc2N(Cc2ccc(C(=O)NO)cc2)C1c1cccnc1` (racemic), in data set [7], the CC50 at 24 h stood at 75000 nM. The Activity in the data set on NIH3T3 is 87%; in data set [8] it was “Non-Toxic”. This compound also yielded an IC50 in [1] of 7.31 nM. Besides, the inhibition entry in [2] and in data set [4] was “Active” in each case. Moreover, the remaining at 24 h in [3] came out at 89%. The inhibition result on Histone deacetylase 1 is “inactive”. The same compound gave a solubility in data set [5] of 459 µM (≈ 171 µg/mL). Also, in [6], the CLH amounted to 25.46 µL/min/mg.
